Results taken from ChEMBL document CHEMBL1811844, “Design, synthesis, and biological evaluation of triazolo-pyrimidine derivatives as novel inhibitors of hepatitis B virus surface antigen (HBsAg) secretion” (J Med Chem, 2011).

Assays:
Type in all cases: ADME, organism-based
Conditions in all cases: in vivo
[1] = system: Rattus norvegicus; assay: Total body clearance in fasted Sprague-Dawley rat at 5 mg/kg, iv by LC/MS/MS analysis; design: dose 5 mg/kg, route intravenous
Summary of the method: (§1)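 Male Sprague-Dawley rats, 3 per treatment, carried jugular cannulae and were fasted 12 h with water. Compound was formulated at 2 mg/mL in 1:1 NMP:Solutol HS15 diluted with saline. Dosing was 5 mg/kg iv or 25 mg/kg oral gavage. Blood was drawn predose and at 5, 15, 30 min, 1, 3 and 6 h. Plasma was quantified by LC-MS/MS against an 8-point standard curve.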

[2] = system: Rattus norvegicus; assay: Volume of distribution at steady state in fasted Sprague-Dawley rat at 5 mg/kg, iv by LC/MS/MS analysis; design: dose 5 mg/kg, route intravenous; summary of the method: as §1
[3] = system: Rattus norvegicus; assay: Oral bioavailability in fasted Sprague-Dawley rat at 25 mg/kg after 6 hrs by LC/MS/MS analysis; summary of the method: as §1
[4] = system: Rattus norvegicus; assay: Cmax in fasted Sprague-Dawley rat plasma at 25 mg/kg, po after 6 hrs by LC/MS/MS analysis; design: dose 25 mg/kg, route oral
Summary of the method: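 Male rats, 3 per treatment, fitted with jugular vein cannulae two days before dosing and fasted 12 h (water allowed). Compound given by gavage at 25 mg/kg, formulated at 2 mg/mL in 1:1 NMP:Solutol HS15 diluted with saline. Blood taken predose and at 5, 15, 30 min, 1, 3 and 6 h. Plasma quantified by LC/MS against an 8-point standard curve; Cmax calculated by standard methods.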

[5] = system: Rattus norvegicus; assay: Half life in fasted Sprague-Dawley rat plasma at 5 mg/kg, iv by LC/MS/MS analysis; design: dose 5 mg/kg, route intravenous; summary of the method: as §1

SMILES: Fc1cccc(F)c1C1C=C(c2ccc(Cl)cc2)Nc2ncnn21 (stereo not given)
- CL [1]: 17 mL/min/kg
- Vdss [2]: 2.6 L/kg
- F [3]: 42%
- Cmax [4]: 1937 ng/mL
- t1/2 [5]: 2.4 h
